Test results: ChEMBL document CHEMBL1141702 (Bioorg Med Chem Lett, 2008)

Assays:
[1] = biological target: Sodium-dependent dopamine transporter (Rattus norvegicus, UniProt P23977); assay: Displacement of [3H]WIN-35428 from DAT in rat striatum membrane; format: cell membranes
[2] = biological target: Sodium-dependent serotonin transporter (Rattus norvegicus, UniProt P31652); assay: Displacement of [3H]citalopram from SERT in rat brain stem membrane; format: cell membranes
Procedure, shortened: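 [³H]Citalopram binding in previously frozen rat brain stem, buffer 50 mM Tris, 5 mM KCl, 120 mM NaCl. Incubation 60 min at 25 °C. Ki values derived from competition binding.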

[3] = biological target: Sigma non-opioid intracellular receptor 1 (Cavia porcellus, UniProt Q60492); assay: Displacement of [3H](+)-pentazocine from sigma 1 receptor in guinea pig brain membrane; format: cell membranes
Chain of Sigma non-opioid intracellular receptor 1 (Q60492 whole entry): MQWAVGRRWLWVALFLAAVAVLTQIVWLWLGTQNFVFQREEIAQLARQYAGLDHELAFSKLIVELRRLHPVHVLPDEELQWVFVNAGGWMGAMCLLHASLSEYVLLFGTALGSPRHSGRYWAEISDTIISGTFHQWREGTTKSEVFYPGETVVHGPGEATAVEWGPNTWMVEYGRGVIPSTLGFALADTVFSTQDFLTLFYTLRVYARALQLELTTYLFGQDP
Procedure, shortened: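 Tissue was previously frozen guinea pig brain minus cerebellum, incubated 120 min at 25 °C. Ki values derived from competition binding.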

[4] = biological target: Transporter (Rattus norvegicus, UniProt Q63380); assay: Displacement of [3H]nisoxetine from NET in rat frontal cortex membrane; format: cell membranes
Chain of Transporter (Q63380 whole entry): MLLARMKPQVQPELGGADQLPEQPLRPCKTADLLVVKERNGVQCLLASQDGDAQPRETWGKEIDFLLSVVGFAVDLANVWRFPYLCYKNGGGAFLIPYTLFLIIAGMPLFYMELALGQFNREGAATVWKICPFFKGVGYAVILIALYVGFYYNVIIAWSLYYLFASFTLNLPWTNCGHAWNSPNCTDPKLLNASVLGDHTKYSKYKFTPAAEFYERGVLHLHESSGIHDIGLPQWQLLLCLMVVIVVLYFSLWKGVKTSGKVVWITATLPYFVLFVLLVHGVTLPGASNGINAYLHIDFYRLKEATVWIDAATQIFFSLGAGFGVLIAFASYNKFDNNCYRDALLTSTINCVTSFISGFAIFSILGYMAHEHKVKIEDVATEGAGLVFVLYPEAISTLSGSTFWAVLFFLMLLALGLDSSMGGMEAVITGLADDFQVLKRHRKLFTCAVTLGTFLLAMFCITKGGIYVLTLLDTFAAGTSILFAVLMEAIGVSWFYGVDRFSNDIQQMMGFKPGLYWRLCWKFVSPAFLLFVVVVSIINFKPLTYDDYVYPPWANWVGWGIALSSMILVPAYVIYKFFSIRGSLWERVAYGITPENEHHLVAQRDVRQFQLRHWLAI
Procedure, shortened: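 Assay used previously frozen rat frontal cortex with [³H]nisoxetine in 50 mM Tris, 5 mM KCl, 120 mM NaCl buffer. Incubated 180 min on ice. Ki values derived from competition binding.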

[5] = species: Rattus norvegicus; assay: Selectivity ratio of Ki for rat brain stem SERT to Ki for rat striatum DAT; format: tissue-based
[6] = species: Rattus norvegicus; assay: Selectivity ratio of Ki for rat brain stem SERT to Ki for rat frontal cortex NET; format: tissue-based
[7] = Selectivity ratio of Ki for rat brain stem SERT to Ki for guinea pig brain sigma 1 receptor

Chain of Sodium-dependent dopamine transporter (P23977 whole entry): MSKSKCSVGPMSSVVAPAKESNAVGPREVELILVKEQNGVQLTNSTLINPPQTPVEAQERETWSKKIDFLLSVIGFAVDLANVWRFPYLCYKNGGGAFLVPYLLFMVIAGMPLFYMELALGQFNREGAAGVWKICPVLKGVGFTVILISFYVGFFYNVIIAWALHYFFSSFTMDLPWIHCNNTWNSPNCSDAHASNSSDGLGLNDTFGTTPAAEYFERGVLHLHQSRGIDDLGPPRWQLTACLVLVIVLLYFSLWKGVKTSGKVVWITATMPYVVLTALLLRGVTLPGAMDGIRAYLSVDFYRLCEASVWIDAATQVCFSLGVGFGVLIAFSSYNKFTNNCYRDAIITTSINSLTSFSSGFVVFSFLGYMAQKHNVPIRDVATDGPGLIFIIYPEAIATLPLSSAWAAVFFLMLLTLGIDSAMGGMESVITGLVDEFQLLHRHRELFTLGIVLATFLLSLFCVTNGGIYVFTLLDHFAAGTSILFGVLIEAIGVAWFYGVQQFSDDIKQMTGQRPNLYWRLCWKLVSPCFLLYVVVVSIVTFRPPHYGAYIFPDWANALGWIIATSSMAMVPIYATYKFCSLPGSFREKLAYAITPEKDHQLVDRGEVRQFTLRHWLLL
Chain of Sodium-dependent serotonin transporter (P31652 whole entry): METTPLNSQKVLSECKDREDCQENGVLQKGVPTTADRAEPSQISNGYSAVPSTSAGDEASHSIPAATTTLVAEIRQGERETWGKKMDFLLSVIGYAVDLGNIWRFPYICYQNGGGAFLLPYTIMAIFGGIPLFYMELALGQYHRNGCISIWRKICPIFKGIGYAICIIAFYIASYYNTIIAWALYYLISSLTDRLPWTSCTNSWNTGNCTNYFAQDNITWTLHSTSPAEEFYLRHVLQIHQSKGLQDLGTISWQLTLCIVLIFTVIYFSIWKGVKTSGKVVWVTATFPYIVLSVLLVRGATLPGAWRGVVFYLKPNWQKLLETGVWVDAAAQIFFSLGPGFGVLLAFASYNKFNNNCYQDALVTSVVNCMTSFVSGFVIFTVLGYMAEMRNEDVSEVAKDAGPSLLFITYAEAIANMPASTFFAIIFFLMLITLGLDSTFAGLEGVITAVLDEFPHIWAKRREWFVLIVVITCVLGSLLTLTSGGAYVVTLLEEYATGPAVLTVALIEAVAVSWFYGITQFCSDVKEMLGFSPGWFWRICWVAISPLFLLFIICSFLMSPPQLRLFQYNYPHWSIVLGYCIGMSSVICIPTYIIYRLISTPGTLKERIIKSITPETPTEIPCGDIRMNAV

| Structure (SMILES) | Ki [1] [µM] | Ki [2] [µM] | Ki [3] [µM] | Ki [4] [µM] | Ratio Ki [5] | Ratio Ki [6] | Ratio Ki [7] |
| --- | --- | --- | --- | --- | --- | --- | --- |
| CCCN(CCC)CCc1ccc(OC)c(OCCc2ccccc2)c1 | 3.62 | > 10 | – | – | – | – | – |
| Fc1ccc(C(OCCN2CCN(CCCc3ccccc3)CC2)c2ccc(F)cc2)cc1 [VANOXERINE] | – | – | 0.0508 | – | – | – | – |
| CCCC(=O)O[C@@H](Cc1ccccc1)CN1CCN(CCCN(c2ccc(F)cc2)c2ccc(F)cc2)CC1 | 0.0335 | 1.68 | 0.292 | – | – | – | – |
| O=C(Cc1ccccc1)O[C@@H](Cc1ccccc1)CN1CCN(CCCN(c2ccc(F)cc2)c2ccc(F)cc2)CC1 | 0.00692 | 1.95 | 0.0874 | 1.68 | 282 | 243 | 13 |
| C=CC(=O)OC(CCN1CCN(CCCN(c2ccc(F)cc2)c2ccc(F)cc2)CC1)c1ccccc1 (stereo not given) | 0.00671 | 0.318 | 0.0873 | 1.95 | – | – | – |
| O=C(CCCc1ccccc1)OC(CCN1CCN(CCCN(c2ccc(F)cc2)c2ccc(F)cc2)CC1)c1ccccc1 (stereo not given) | 0.0513 | 2.19 | 0.246 | > 10 | – | – | – |
| O=C(CCc1ccccc1)OC(CCN1CCN(CCCN(c2ccc(F)cc2)c2ccc(F)cc2)CC1)c1ccccc1 (stereo not given) | 0.0366 | 1.3 | 0.235 | – | – | – | – |
| C=CC(=O)O[C@@H](Cc1ccccc1)CN1CCN(CCCN(c2ccc(F)cc2)c2ccc(F)cc2)CC1 | 0.00326 | 0.66 | 0.0455 | 0.81 | – | – | – |
| CC(=O)O[C@@H](Cc1ccccc1)CN1CCN(CCCN(c2ccc(F)cc2)c2ccc(F)cc2)CC1 | 0.0217 | 0.835 | 0.075 | – | – | – | – |
| O=C(Cc1ccccc1)OC(CCN1CCN(CCCN(c2ccc(F)cc2)c2ccc(F)cc2)CC1)c1ccccc1 (stereo not given) | 0.0149 | 1.23 | 0.135 | 2.74 | 83 | 184 | 9 |
| CC(C)C(=O)OC(CCN1CCN(CCCN(c2ccc(F)cc2)c2ccc(F)cc2)CC1)c1ccccc1 (stereo not given) | 0.00936 | 0.543 | 0.0883 | – | – | – | – |
| CCC(=O)OC(CCN1CCN(CCCN(c2ccc(F)cc2)c2ccc(F)cc2)CC1)c1ccccc1 (stereo not given) | 0.00557 | 0.273 | 0.076 | 1.5 | 49 | 269 | 14 |
| O[C@H](Cc1ccccc1)CN1CCN(CCCN(c2ccc(F)cc2)c2ccc(F)cc2)CC1 | 0.00536 | 0.521 | 0.0334 | 2.11 | – | – | – |
| CCC(=O)O[C@@H](Cc1ccccc1)CN1CCN(CCCN(c2ccc(F)cc2)c2ccc(F)cc2)CC1 | 0.0151 | 1.04 | 0.0818 | – | – | – | – |
| C[C@@H]1CN(CCCn2c3ccccc3c3ccccc32)C[C@H](C)N1 [RIMCAZOLE] | 0.0977 | – | – | – | – | – | – |
| O[C@@H](Cc1ccccc1)CN1CCN(CCCN(c2ccc(F)cc2)c2ccc(F)cc2)CC1 | 0.00172 | 0.779 | 0.0281 | 0.766 | – | – | – |
| CC(=O)OC(CCN1CCN(CCCN(c2ccc(F)cc2)c2ccc(F)cc2)CC1)c1ccccc1 (stereo not given) | 0.00428 | 0.204 | 0.0566 | 0.99 | – | – | – |
| OC(CCN1CCN(CCCN(c2ccc(F)cc2)c2ccc(F)cc2)CC1)c1ccccc1 (racemic) | 0.00345 | – | – | – | – | – | – |
